# According to ChEMBL document CHEMBL4145447, “4-arylamidobenzyl substituted 5-bromomethylene-2(5H)-furanones for chronic bacterial infection” (Eur J Med Chem, 2018):
# Activity calls are given as the source filed them. The calls are words filed in the database; no cut-off is given here.
# Columns and labels:
# RAW264.7 [1] = assay: Anti-inflammatory activity in mouse RAW264.7 cells assessed as inhibition of LPS-induced NO production at 10 uM preincubated for 2 hrs followed by LPS stimulation and measured after 48 hrs by Griess method relative to control; assay type: functional
# How it was run: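 RAW264.7 cells seeded at 5 × 10^4/well and cultured 18 h, then given 10 µM compound plus LPS 100 ng/mL for 48 h at 37 °C. Supernatant mixed 1:1 with Griess reagent (1% sulfanilamide, 0.1% naphthylethylenediamine in 5% phosphoric acid) for 10 min; nitrite read at OD540.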
# [2] = target: T1, Anthranilate--CoA ligase (Pseudomonas aeruginosa (strain ATCC 15692 / DSM 22644 / CIP 104116 /JCM 14847 / LMG 12228 / 1C / PRS 101 / PAO1)) (UniProt Q9I4X3); assay: Inhibition of Pseudomonas aeruginosa PAO1 GFP-fused quorum sensing pqsA at 10 uM measured every 15 mins up to 12 hrs by GFP reporter gene assay relative to control
# T1 sequence (whole entry): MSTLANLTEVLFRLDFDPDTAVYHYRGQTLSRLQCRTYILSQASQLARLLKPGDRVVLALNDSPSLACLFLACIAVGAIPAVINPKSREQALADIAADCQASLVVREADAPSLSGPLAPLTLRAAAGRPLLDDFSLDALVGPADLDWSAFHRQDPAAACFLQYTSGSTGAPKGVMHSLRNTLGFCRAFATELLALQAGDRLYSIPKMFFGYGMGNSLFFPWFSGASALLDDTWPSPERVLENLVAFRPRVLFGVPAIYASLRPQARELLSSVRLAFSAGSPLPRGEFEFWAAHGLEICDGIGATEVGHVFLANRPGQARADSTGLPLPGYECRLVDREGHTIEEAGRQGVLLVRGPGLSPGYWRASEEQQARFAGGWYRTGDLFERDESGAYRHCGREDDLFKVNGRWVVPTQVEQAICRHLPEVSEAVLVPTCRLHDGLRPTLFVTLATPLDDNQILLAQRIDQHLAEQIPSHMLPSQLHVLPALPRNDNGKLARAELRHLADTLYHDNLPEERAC
# How it was run: (§1)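 GFP reporter strains of P. aeruginosa PAO1 (lasB-, rhlA- or pqsA-promoter fused to unstable gfp(ASV)) grown overnight in LB at 37 °C, 200 rpm, 18 h, then diluted 1:100. Culture mixed 1:1 with compound diluted in LB from 10 mM DMSO stock (0.1% DMSO final). Fluorescence (ex 485/em 528 nm) read every 15 min at 37 °C for ≥12 h.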
# RAW264.7 [3] = assay: Anti-inflammatory activity in mouse RAW264.7 cells assessed as inhibition of LPS-induced TNF-alpha production by measuring TNF-alpha level at 10 uM preincubated for 2 hrs followed by LPS stimulation and measured after 12 hrs by ELISA (reference value: 21561.3 +/- 857 pg/ml); assay type: functional
# RAW264.7 [4] = assay: Anti-inflammatory activity in mouse RAW264.7 cells assessed as inhibition of LPS-induced TNF-alpha production by measuring TNF-alpha level at 10 uM preincubated for 2 hrs followed by LPS stimulation and measured after 24 hrs by ELISA (reference value: 24216 +/- 498.7 pg/ml); assay type: functional
# RAW264.7 [5] = assay: Anti-inflammatory activity in mouse RAW264.7 cells assessed as inhibition of LPS-induced TNF-alpha production by measuring TNF-alpha level at 10 uM preincubated for 2 hrs followed by LPS stimulation and measured after 6 hrs by ELISA (reference value: 11922 +/- 628.4 pg/ml); assay type: functional
# [6] = target: T2, Peroxisome proliferator-activated receptor gamma (Mus musculus) (UniProt P37238); assay: Agonist activity at PPARgamma in mouse RAW264.7 cells assessed as inhibition of LPS-induced NF-kB p65 phosphorylation at 10 uM preincubated for 1 hr followed by LPS stimulation and measured after 4 hrs in presence of PPARgamma antagonist GW9662 by Western blot analysis; assay type: cell-based
# T2 sequence (whole entry): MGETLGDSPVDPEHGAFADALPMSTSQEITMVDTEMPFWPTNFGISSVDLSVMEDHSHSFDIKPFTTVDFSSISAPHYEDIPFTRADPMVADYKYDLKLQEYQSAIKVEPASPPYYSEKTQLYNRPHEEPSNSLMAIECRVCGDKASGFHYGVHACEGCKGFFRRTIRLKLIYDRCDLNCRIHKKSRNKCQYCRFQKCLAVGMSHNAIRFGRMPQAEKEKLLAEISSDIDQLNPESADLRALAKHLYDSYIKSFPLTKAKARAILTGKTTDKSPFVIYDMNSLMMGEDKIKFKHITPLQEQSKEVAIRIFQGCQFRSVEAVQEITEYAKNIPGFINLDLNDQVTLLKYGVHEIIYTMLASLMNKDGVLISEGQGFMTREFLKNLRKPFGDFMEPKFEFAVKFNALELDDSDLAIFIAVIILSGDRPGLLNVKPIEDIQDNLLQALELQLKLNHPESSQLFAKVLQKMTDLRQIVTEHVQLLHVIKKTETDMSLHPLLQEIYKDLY
# How it was run: (§2)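 Western blot: RAW264.7 cells (2 × 10^6/well) pretreated 1 h with compound (10 µM), antagonist GW9662 (5 µM) where stated, then LPS 500 ng/mL for 4 h. Lysis on ice with PMSF, BCA-normalised protein on SDS gels, PVDF transfer, milk block, phospho- and total-protein primary antibodies, HRP secondary, ECL detection. Densitometry normalised to internal control; n = 3.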
# [7] = target: T2, Peroxisome proliferator-activated receptor gamma (Mus musculus); assay: Agonist activity at PPARgamma in mouse RAW264.7 cells assessed as inhibition of LPS-induced ERk1/2 phosphorylation at Thr202/Tyr204 residues at 10 uM preincubated for 1 hr followed by LPS stimulation and measured after 4 hrs by Western blot analysis; assay type: cell-based; how it was run: as §2
# [8] = tested on: Pseudomonas aeruginosa PAO1; assay: Inhibition of Pseudomonas aeruginosa PAO1 GFP-fused quorum sensing rhlA at 10 uM measured every 15 mins up to 12 hrs by GFP reporter gene assay relative to control; how it was run: as §1
# Pseudomonas aeruginosa = assay: Growth inhibition of Pseudomonas aeruginosa PAO1 at 5 to 100 uM measured every 15 mins up to 12 hrs; assay type: organism-based; settings: in vitro
# How it was run: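 Growth of P. aeruginosa PAO1 was run like the reporter assay. The overnight LB culture was diluted in fresh LB and mixed in equal parts with compound diluted in LB, then growth was monitored in 96-well plates.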
# RAW264.7 [9] = assay: Anti-inflammatory activity in mouse RAW264.7 cells assessed as inhibition of LPS-induced IL-6 production by measuring IL-6 level at 10 uM preincubated for 2 hrs followed by LPS stimulation and measured after 24 hrs by ELISA (reference value: 407.6 +/- 16.7 pg/ml)
# [10] = target: T2, Peroxisome proliferator-activated receptor gamma (Mus musculus); assay: Agonist activity at PPARgamma in mouse RAW264.7 cells assessed as inhibition of LPS-induced NF-kB p65 phosphorylation at 10 uM preincubated for 1 hr followed by LPS stimulation and measured after 4 hrs by Western blot analysis; assay type: cell-based; how it was run: as §2
Compound,inhibition at 10 µM (RAW264.7 [1]),inhibition [2],Activity (RAW264.7 [3]),Activity (RAW264.7 [4]),Activity (RAW264.7 [5]),inhibition [6],inhibition [7],inhibition [8],growth inhibition (GI) (Pseudomonas aeruginosa),Activity (RAW264.7 [9]),inhibition [10]
O=C(Cc1ccc(F)cc1)Nc1ccc(CC2=CC(=O)OC2=CBr)cc1,73.7%,50.3%,13362.7 pg/mL,18322 pg/mL,7524.7 pg/mL,inactive,Active,14.7%,Non-Toxic,145.2 pg/mL,Active
O=C(C=Cc1ccccc1)Nc1ccc(CC2=CC(=O)O/C2=C/Br)cc1,70%,23.1%,15037.3 pg/mL,19550 pg/mL,7750 pg/mL,inactive,Active,12%,Non-Toxic,158.2 pg/mL,Active
